Reference: ChEMBL document CHEMBL1127457, “Nonpeptide renin inhibitors with good intraduodenal bioavailability and efficacy in dog” (J Med Chem, 1994)
pIC50: −log10 of the molar value.

How the values were obtained:
Renin [1] = target: T1, Renin (Homo sapiens, UniProt P00797); assay: Tested in vitro for its ability to inhibit the human plasma renin; type: cell-free
T1 sequence (P00797 whole entry): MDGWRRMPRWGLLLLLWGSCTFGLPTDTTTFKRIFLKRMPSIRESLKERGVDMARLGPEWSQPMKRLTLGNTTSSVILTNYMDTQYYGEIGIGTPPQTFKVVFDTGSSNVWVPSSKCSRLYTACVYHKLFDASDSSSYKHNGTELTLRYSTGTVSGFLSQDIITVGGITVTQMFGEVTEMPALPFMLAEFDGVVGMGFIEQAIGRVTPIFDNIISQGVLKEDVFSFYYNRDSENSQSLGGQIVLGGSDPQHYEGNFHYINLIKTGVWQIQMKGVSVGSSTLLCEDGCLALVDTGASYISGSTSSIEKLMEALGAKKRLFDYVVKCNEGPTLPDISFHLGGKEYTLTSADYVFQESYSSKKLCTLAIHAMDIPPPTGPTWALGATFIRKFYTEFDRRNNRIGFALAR
Method in brief: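 IC50 against renin in plasma from the named species (dog, ferret, human, rat); single determination in most cases.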

[2] = Average area under curve for the compound at 10 mg/kg dose after intraduodenal administration to rat; conditions: in vivo
[3] = Average area under curve for the compound at 1 mg/kg dose after intravenous administration to rat; conditions: in vivo
[4] = Oral bioavailability in rat; conditions: in vivo, intraduodenal, 10 mg/kg
[5] = Average peak plasma concentration of compound after 10 mg/kg intraduodenal administration to rat
[6] = Average peak plasma concentration of compound after 1 mg/kg intravenous administration to rat
[7] = Partition coefficient (logD6.5); conditions: octanol/water, pH 6.5
[8] = Partition coefficient (logD7.4); conditions: octanol/water, pH 7.4
Renin [9] = target: T1, Renin; assay: Tested in vitro for its ability to inhibit the human plasma renin at pH of 7.4; type: cell-free

| Structure (SMILES) | pIC50 (Renin [1]) | logD [7] | logD [8] | pIC50 (Renin [9]) | also measured |
| --- | --- | --- | --- | --- | --- |
| CCCC[C@H](N[C@@H](Cc1ccccc1)C(=O)N1CCC(OCOC)CC1)C(=O)N[C@@H](CC1CCCCC1)[C@@H](O)C[C@H](C(=O)NCCNC(=O)OCc1ccccc1)C(C)C | 7.77 |  |  |  |  |
| CCCC[C@H](N[C@@H](Cc1ccccc1)C(=O)N1CCC(OCOC)CC1)C(=O)N[C@@H](CC1CCCCC1)[C@@H](O)C[C@H](C(=O)NCc1ccccc1)C(C)C | 7.85 | > 5 | > 5 |  | AUC [2]: 1100 ng·h/mL; AUC [3]: 1540 ng·h/mL; bioavailability [4]: 7%; Cmax ([5]; in vivo): 930 ng/mL; Cmax ([6]; in vivo): 1660 ng/mL |
| CCCC[C@H](O[C@@H](Cc1ccccc1)C(=O)N1CCC(OCOC)CC1)C(=O)N[C@@H](CC1CCCCC1)[C@@H](O)C[C@H](C(=O)NCCCNC(N)=O)C(C)C |  |  |  | 8.70 |  |
| CCCC[C@H](O[C@@H](Cc1ccccc1)C(=O)N1CCC(OCOC)CC1)C(=O)N[C@@H](CC1CCCCC1)[C@@H](O)C[C@H](C(=O)NCCCNCCO)C(C)C |  | 2.5 | 1.8 | 8.22 |  |
| CCCC[C@H](O[C@@H](Cc1ccccc1)C(=O)N1CCC(OCOC)CC1)C(=O)N[C@@H](CC1CCCCC1)[C@@H](O)C[C@H](C(=O)NCCNC(C)=O)C(C)C |  |  |  | 8.59 |  |
| CCCC[C@H](N[C@@H](Cc1ccccc1)C(=O)N1CCC(OCOC)CC1)C(=O)N[C@@H](CC1CCCCC1)[C@@H](O)C[C@H](C(=O)NCCN)C(C)C | 8.01 |  |  |  |  |
| CCCC[C@H](N[C@@H](Cc1ccccc1)C(=O)N1CCC(OCOC)CC1)C(=O)N[C@@H](CC1CCCCC1)[C@@H](O)C[C@H](C(=O)NCC(C)(C)NCCO)C(C)C | 8.20 |  |  |  | AUC [2]: 66.3 ng·h/mL; AUC [3]: 477 ng·h/mL; bioavailability [4]: 1%; Cmax ([5]; plasma): 80 ng/mL; Cmax ([6]; plasma): 3480 ng/mL |
| CCCC[C@H](N[C@@H](Cc1ccccc1)C(=O)N1CCC(OCOC)CC1)C(=O)N[C@@H](CC1CCCCC1)[C@@H](O)C[C@H](C(=O)NCC(=O)O)C(C)C | 7.92 | 2.3 | 2.8 |  |  |
| CCCC[C@H](N[C@@H](Cc1ccccc1)C(=O)N1CCC(OCOC)CC1)C(=O)N[C@@H](CC1CCCCC1)[C@@H](O)C[C@H](C(=O)NCCC(=O)O)C(C)C | 8.08 |  |  |  |  |
| CCCC[C@H](O[C@@H](Cc1ccccc1)C(=O)N1CCC(OCOC)CC1)C(=O)N[C@@H](CC1CCCCC1)[C@@H](O)C[C@H](C(=O)NCCCCN1CCOCC1)C(C)C |  |  |  | 8.48 |  |
| CCCC[C@H](O[C@@H](Cc1ccccc1)C(=O)N1CCC(OCOC)CC1)C(=O)N[C@@H](CC1CCCCC1)[C@@H](O)C[C@H](C(=O)NCCNc1n[nH]c(N)n1)C(C)C |  | 3.9 | 4 | 8.96 |  |
| CCCC[C@H](N[C@@H](Cc1ccccc1)C(=O)N1CCC(OCOC)CC1)C(=O)N[C@@H](CC1CCCCC1)[C@@H](O)C[C@H](C(=O)NCCCN)C(C)C | 8.02 | 2.7 | 3.3 |  |  |
| CCCC[C@H](O[C@@H](Cc1ccccc1)C(=O)N1CCC(OCOC)CC1)C(=O)N[C@@H](CC1CCCCC1)[C@@H](O)C[C@H](C(=O)NCCCNC(=NC#N)SC)C(C)C | 8.89 |  |  |  |  |
| CCCC[C@H](N[C@@H](Cc1ccccc1)C(=O)N1CCC(OCOC)CC1)C(=O)N[C@@H](CC1CCCCC1)[C@@H](O)C[C@H](C(=O)NCC(=O)OCc1ccccc1)C(C)C | 7.68 |  |  |  |  |
| CCCC[C@H](N[C@@H](Cc1ccccc1)C(=O)N1CCC(OCOC)CC1)C(=O)N[C@@H](CC1CCCCC1)[C@@H](O)C[C@H](C(=O)NCCC(=O)OCc1ccccc1)C(C)C | 7.64 |  |  |  |  |
| CCCC[C@H](N[C@@H](Cc1ccccc1)C(=O)N1CCC(OCOC)CC1)C(=O)N[C@@H](CC1CCCCC1)[C@@H](O)C[C@H](C(=O)NCC[N+]1([O-])CCOCC1)C(C)C | 8.08 |  |  |  |  |
| CCCC[C@H](N[C@@H](Cc1ccccc1)C(=O)N1CCC(OCOC)CC1)C(=O)N[C@@H](CC1CCCCC1)[C@@H](O)C[C@H](C(=O)NCCNc1n[nH]c(N)n1)C(C)C | 8.21 | 4.1 | 4.2 |  | AUC [2]: 94.8 ng·h/mL; AUC [3]: 318 ng·h/mL; bioavailability [4]: 2%; Cmax ([5]; plasma): 190 ng/mL; Cmax ([6]; plasma): 810 ng/mL |
| CCCC[C@H](O[C@@H](Cc1ccccc1)C(=O)N1CCC(OCOC)CC1)C(=O)N[C@@H](CC1CCCCC1)[C@@H](O)C[C@H](C(=O)NCC(C)(C)N)C(C)C |  | 2.7 | 3.5 | 8.33 |  |
| CCCC[C@H](O[C@@H](Cc1ccccc1)C(=O)N1CCC(OCOC)CC1)C(=O)N[C@@H](CC1CCCCC1)[C@@H](O)C[C@H](C(=O)NCCC/N=C(/NC)NC#N)C(C)C |  | 4.4 | 4.4 | 8.89 |  |
| CCCC[C@H](O[C@@H](Cc1ccccc1)C(=O)N1CCC(OCOC)CC1)C(=O)N[C@@H](CC1CCCCC1)[C@@H](O)C[C@H](C(=O)NCCN)C(C)C |  |  |  | 8.41 |  |

| Structure (SMILES) | pIC50 (Renin [1]) | logD [7] | logD [8] | pIC50 (Renin [9]) | also measured |
| --- | --- | --- | --- | --- | --- |
| CCCC[C@H](N[C@@H](Cc1ccccc1)C(=O)N1CCC(OCOC)CC1)C(=O)N[C@@H](CC1CCCCC1)[C@@H](O)C[C@H](C(=O)NCCCNCCO)C(C)C | 8.10 | 2.9 | 3.5 |  |  |
| CCCC[C@H](O[C@@H](Cc1ccccc1)C(=O)N1CCC(OCOC)CC1)C(=O)N[C@@H](CC1CCCCC1)[C@@H](O)C[C@H](C(=O)NCCC(=O)O)C(C)C | 8.17 | 1.9 | 2.8 |  |  |
| CCCC[C@H](O[C@@H](Cc1ccccc1)C(=O)N1CCC(OCOC)CC1)C(=O)N[C@@H](CC1CCCCC1)[C@@H](O)C[C@H](C(=O)NCCC(=O)OCC)C(C)C |  |  |  | 7.92 |  |
| CCCC[C@H](O[C@@H](Cc1ccccc1)C(=O)N1CCC(OCOC)CC1)C(=O)N[C@@H](CC1CCCCC1)[C@@H](O)C[C@H](C(=O)NCCCCN)C(C)C |  |  |  | 8.37 |  |
| CCCC[C@H](O[C@@H](Cc1ccccc1)C(=O)N1CCC(OCOC)CC1)C(=O)N[C@@H](CC1CCCCC1)[C@@H](O)C[C@H](C(=O)NCCNC(=O)OCc1ccccc1)C(C)C |  |  |  | 7.96 |  |
| CCCC[C@H](N[C@@H](Cc1ccccc1)C(=O)N1CCC(OCOC)CC1)C(=O)N[C@@H](CC1CCCCC1)[C@@H](O)C[C@H](C(=O)NCC(C)(C)N)C(C)C | 7.92 |  |  |  |  |
| CCCC[C@H](O[C@@H](Cc1ccccc1)C(=O)N1CCC(OCOC)CC1)C(=O)N[C@@H](CC1CCCCC1)[C@@H](O)C[C@H](C(=O)NCC/N=C(\NC#N)SC)C(C)C |  | > 5 | > 5 | 8.04 |  |
| CCCC[C@H](O[C@@H](Cc1ccccc1)C(=O)N1CCC(OCOC)CC1)C(=O)N[C@@H](CC1CCCCC1)[C@@H](O)C[C@H](C(=O)NCCNC(N)=O)C(C)C |  |  |  | 8.55 |  |
| CCCC[C@H](O[C@@H](Cc1ccccc1)C(=O)N1CCC(OCOC)CC1)C(=O)N[C@@H](CC1CCCCC1)[C@@H](O)C[C@H](C(=O)NCCNc1noc(N)n1)C(C)C |  | 4.5 | 4.4 | 8.51 |  |
| CCCC[C@H](O[C@@H](Cc1ccccc1)C(=O)N1CCC(OCOC)CC1)C(=O)N[C@@H](CC1CCCCC1)[C@@H](O)C[C@H](C(=O)NCc1nn[nH]n1)C(C)C |  |  |  | 8.08 |  |
| CCCC[C@H](O[C@@H](Cc1ccccc1)C(=O)N1CCC(OCOC)CC1)C(=O)N[C@@H](CC1CCCCC1)[C@@H](O)C[C@H](C(=O)NCCCN)C(C)C |  | 2.4 | 1.8 | 8.35 |  |
| CCCC[C@H](O[C@@H](Cc1ccccc1)C(=O)N1CCC(OCOC)CC1)C(=O)N[C@@H](CC1CCCCC1)[C@@H](O)C[C@H](C(=O)NCCCNC(N)=NC#N)C(C)C |  | 4.6 | 4.5 | 8.82 |  |
| CCCC[C@H](O[C@@H](Cc1ccccc1)C(=O)N1CCC(OCOC)CC1)C(=O)N[C@@H](CC1CCCCC1)[C@@H](O)C[C@H](C(=O)NCC(C)(C)N1CCOCC1)C(C)C |  | > 5 | > 5 | 8.23 |  |
| CCCC[C@H](O[C@@H](Cc1ccccc1)C(=O)N1CCC(OCOC)CC1)C(=O)N[C@@H](CC1CCCCC1)[C@@H](O)C[C@H](C(=O)NCCCNC(C)=O)C(C)C |  | 4.3 | 4.3 | 8.62 |  |
| CCCC[C@H](O[C@@H](Cc1ccccc1)C(=O)N1CCC(OCOC)CC1)C(=O)N[C@@H](CC1CCCCC1)[C@@H](O)C[C@H](C(=O)NCCNC(N)=NC#N)C(C)C |  | > 5 | > 5 | 8.74 |  |
| CCCC[C@H](O[C@@H](Cc1ccccc1)C(=O)N1CCC(OCOC)CC1)C(=O)N[C@@H](CC1CCCCC1)[C@@H](O)C[C@H](C(=O)NCCNC(N)=S)C(C)C |  | > 5 | > 5 | 8.66 |  |
| CCCC[C@H](O[C@@H](Cc1ccccc1)C(=O)N1CCC(OCOC)CC1)C(=O)N[C@@H](CC1CCCCC1)[C@@H](O)C[C@H](C(=O)NCCCNc1nnc(N)[nH]1)C(C)C |  | 4.3 | 4.2 | 8.77 |  |
| CCCC[C@H](N[C@@H](Cc1ccccc1)C(=O)N1CCC(OCOC)CC1)C(=O)N[C@@H](CC1CCCCC1)[C@@H](O)C[C@H](C(=O)NCCNCCO)C(C)C | 7.96 |  |  |  |  |
| CCCC[C@H](O[C@@H](Cc1ccccc1)C(=O)N1CCC(OCOC)CC1)C(=O)N[C@@H](CC1CCCCC1)[C@@H](O)C[C@H](C(=O)NCCCNC(=O)OCc1ccccc1)C(C)C |  |  |  | 8.37 |  |
| CCCC[C@H](O[C@@H](Cc1ccccc1)C(=O)N1CCC(OCOC)CC1)C(=O)N[C@@H](CC1CCCCC1)[C@@H](O)C[C@H](C(=O)NCCCNC(N)=S)C(C)C |  |  |  | 8.60 |  |
